ChEMBL document CHEMBL4024762, “Discovery of N-(3-Carbamoyl-5,5,7,7-tetramethyl-5,7-dihydro-4H-thieno[2,3-c]pyran-2-yl)-lH-pyrazole-5-carboxamide (GLPG1837), a Novel Potentiator Which Can Open Class III Mutant Cystic Fibrosis Transmembrane Conductance Regulator (CFTR) Channels to a High Extent” (J Med Chem, 2018)

How the values were obtained:
[1] = biological target: Cystic fibrosis transmembrane conductance regulator (Homo sapiens, UniProt P13569, F508DEL); assay: (§1) Potentiation of CFTR F508del mutant (unknown origin) expressed in human CFBE41o cells incubated for 10 mins in presence of forskolin measured for 7 secs by YFP halide assay; assay type: cell-based
Method in brief: (§2)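 CFBE41o- cells (CF bronchial line) transduced by adenovirus with F508del CFTR and YFP (H148Q/I152L/F47L). Cells held 24 h at 27°C, then treated 10 min at room temperature with 10 µM forskolin plus potentiator. YFP fluorescence read for 7 s across addition of NaI buffer (137 mM NaI). Activity = 1-(F/F0).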

[2] = system: Cystic fibrosis transmembrane conductance regulator (Homo sapiens), P13569 [F508del]; assay: as §1; assay type: cell-based; parameters: concentration or dose not given beside the values; method in brief: as §2
[3] = system: Cystic fibrosis transmembrane conductance regulator (Homo sapiens), P13569 [G551D]; assay: (§3) Potentiation of CFTR G551D mutant (unknown origin) expressed in HEK293 cells incubated for 10 mins in presence of forskolin measured for 2 mins by YFP halide assay; assay type: cell-based; parameters: concentration or dose not given beside the values
Method in brief: (§4)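 HEK293 cells transfected with the mutant CFTR (G551D, G178R, S549N or R117H) and YFP (H148Q/I152L/F47L), seeded directly after transfection, then 24 h at 37°C. Treated 10 min at room temperature with 10 µM forskolin plus potentiator. Fluorescence read for 2 min across addition of NaI buffer (375 mM NaI). Activity = 1-(F/F0).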

[4] = biological target: Cystic fibrosis transmembrane conductance regulator (Homo sapiens, UniProt P13569, G551D); assay: as §3; assay type: cell-based; method in brief: as §4
[5] = Unbound intrinsic clearance in rat microsomes; assay type: ADME, Microsome
Method in brief: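 Intrinsic clearance in liver microsomes or hepatocytes, corrected for non-specific binding using fraction unbound in microsomes (Fu,mic) or in hepatocyte incubations (Fu,inc).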

Cystic fibrosis transmembrane conductance regulator (Homo sapiens, UniProt P13569, G551D), sequence (P13569 whole entry G551D): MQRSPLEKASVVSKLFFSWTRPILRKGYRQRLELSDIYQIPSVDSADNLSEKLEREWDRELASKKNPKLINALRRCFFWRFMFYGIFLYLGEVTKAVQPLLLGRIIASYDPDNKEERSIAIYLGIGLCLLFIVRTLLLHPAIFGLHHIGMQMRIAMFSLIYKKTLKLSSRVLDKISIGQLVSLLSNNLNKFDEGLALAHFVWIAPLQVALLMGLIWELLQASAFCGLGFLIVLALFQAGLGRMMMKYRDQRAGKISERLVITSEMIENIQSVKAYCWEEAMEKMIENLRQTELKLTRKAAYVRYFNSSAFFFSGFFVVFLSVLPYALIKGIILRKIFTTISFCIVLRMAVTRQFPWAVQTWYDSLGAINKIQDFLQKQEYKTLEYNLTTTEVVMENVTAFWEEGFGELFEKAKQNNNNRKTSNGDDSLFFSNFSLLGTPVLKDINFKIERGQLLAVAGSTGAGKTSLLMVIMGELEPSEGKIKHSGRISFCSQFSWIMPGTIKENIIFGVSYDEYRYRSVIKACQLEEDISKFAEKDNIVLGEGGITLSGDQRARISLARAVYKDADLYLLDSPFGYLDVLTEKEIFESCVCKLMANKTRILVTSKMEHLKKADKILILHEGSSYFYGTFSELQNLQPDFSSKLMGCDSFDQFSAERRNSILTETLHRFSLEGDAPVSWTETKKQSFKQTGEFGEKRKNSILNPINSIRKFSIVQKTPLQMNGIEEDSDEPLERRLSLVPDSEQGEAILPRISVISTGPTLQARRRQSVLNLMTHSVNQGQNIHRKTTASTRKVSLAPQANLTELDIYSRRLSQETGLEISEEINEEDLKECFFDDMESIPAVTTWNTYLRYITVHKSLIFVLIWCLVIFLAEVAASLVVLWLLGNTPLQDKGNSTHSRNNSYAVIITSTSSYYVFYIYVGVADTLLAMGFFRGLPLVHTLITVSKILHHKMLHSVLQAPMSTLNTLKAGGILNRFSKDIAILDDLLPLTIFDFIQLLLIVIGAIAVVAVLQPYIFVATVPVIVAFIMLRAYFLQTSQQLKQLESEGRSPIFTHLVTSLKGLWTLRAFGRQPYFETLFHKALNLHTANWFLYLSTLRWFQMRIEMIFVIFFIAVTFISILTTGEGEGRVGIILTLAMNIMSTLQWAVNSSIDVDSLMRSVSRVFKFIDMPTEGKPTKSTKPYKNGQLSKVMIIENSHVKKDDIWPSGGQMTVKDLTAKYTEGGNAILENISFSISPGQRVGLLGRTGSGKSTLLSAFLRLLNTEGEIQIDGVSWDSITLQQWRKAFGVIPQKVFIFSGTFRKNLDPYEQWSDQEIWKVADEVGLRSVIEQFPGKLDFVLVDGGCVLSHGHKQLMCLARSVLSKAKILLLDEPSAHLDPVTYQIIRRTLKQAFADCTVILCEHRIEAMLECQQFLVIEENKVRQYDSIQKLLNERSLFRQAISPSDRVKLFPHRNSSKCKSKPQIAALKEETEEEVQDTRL
Cystic fibrosis transmembrane conductance regulator (Homo sapiens), P13569 [G551D], sequence (P13569 whole entry G551D): as above
Cystic fibrosis transmembrane conductance regulator (Homo sapiens), P13569 [F508del], sequence (P13569 as listed by the source): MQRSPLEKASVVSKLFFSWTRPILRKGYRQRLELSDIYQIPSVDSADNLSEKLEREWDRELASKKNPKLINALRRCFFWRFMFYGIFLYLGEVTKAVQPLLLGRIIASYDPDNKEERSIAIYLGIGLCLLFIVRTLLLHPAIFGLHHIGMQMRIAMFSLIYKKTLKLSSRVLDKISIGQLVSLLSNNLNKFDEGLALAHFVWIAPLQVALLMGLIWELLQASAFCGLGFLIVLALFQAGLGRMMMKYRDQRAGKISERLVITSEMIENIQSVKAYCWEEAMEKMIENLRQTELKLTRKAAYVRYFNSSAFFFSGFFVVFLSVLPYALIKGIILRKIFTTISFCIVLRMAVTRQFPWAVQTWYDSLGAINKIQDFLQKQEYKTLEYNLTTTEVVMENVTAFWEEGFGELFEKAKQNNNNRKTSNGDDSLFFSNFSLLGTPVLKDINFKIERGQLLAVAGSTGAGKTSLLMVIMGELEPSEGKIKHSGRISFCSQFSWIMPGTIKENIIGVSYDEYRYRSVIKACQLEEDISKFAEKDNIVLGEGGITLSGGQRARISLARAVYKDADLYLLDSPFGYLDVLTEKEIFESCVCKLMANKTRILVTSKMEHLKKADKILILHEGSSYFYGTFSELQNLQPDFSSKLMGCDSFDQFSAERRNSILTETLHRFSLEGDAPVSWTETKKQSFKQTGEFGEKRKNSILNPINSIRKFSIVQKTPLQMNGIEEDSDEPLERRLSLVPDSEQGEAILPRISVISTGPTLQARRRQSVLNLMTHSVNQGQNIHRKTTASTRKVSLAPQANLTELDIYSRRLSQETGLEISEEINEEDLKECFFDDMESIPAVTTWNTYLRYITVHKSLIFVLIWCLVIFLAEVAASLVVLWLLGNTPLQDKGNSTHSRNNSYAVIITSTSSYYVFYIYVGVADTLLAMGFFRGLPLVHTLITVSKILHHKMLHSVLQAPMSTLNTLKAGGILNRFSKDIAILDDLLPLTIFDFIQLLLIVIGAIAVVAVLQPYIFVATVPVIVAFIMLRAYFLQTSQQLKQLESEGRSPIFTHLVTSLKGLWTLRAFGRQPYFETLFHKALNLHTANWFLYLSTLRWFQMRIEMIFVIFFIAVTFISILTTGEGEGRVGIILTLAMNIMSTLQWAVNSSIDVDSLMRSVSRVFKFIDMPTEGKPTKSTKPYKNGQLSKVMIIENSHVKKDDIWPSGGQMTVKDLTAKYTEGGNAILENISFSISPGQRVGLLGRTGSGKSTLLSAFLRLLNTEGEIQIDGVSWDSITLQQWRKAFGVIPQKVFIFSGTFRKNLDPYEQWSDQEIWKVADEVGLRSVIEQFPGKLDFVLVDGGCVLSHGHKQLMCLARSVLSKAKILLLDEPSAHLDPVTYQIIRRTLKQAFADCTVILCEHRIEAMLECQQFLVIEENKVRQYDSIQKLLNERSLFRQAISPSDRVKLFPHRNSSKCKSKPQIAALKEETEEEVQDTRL
Cystic fibrosis transmembrane conductance regulator (Homo sapiens, UniProt P13569, F508DEL), sequence (P13569 as listed by the source): as above

Row | Structure (SMILES) | EC50 [1] | Activity [2] | Activity [3] | EC50 [4] | CL free [5]
1 | CC(C)(C)c1cc(C(C)(C)C)c(NC(=O)c2c[nH]c3ccccc3c2=O)cc1O [IVACAFTOR] | 126 nM | 100% | 50% | 1300 nM | –
2 | CC1(C)Cc2c(sc(NC(=O)c3ccccc3O)c2C(N)=O)C(C)(C)O1 | 4 nM | 111% | 52% | – | –
3 | CC1(C)Cc2c(sc(NC(=O)C3CCNC3=O)c2C(N)=O)C(C)(C)O1 (configuration not stated) | 101 nM | – | – | – | –
4 | CC1(C)Cc2c(sc(NC(=O)[C@@H](O)C(C)(C)C)c2C(N)=O)C(C)(C)O1 | 2.7 nM | 95% | 50% | 421 nM | –
5 | Cc1cc(C(=O)Nc2sc3c(c2C(N)=O)CC(C)(C)OC3(C)C)[nH]n1 | 13 nM | 81% | 73% | – | –
6 | CC1(C)Cc2c(sc(NC(=O)Cc3ccn[nH]3)c2C(N)=O)C(C)(C)O1 | 136 nM | – | – | – | –
7 | CC1(C)Cc2c(sc(NC(=O)c3cccnc3O)c2C(N)=O)C(C)(C)O1 | 190 nM | – | – | – | –
8 | Cc1ccc(C(=O)Nc2sc3c(c2C(N)=O)CCCC3)s1 | 652 nM | 72% | – | – | –

Second part, the compound after the results:

Row | EC50 [1] | Activity [2] | Activity [3] | EC50 [4] | CL free [5] | Structure (SMILES)
9 | > 10000 nM | – | – | – | – | CC1(C)Cc2c(sc(NC(=O)C3CNC(=O)C3)c2C(N)=O)C(C)(C)O1 (configuration not stated)
10 | 778 nM | 74% | – | – | – | Cc1ccc(C(=O)Nc2sc3c(c2C(N)=O)CCOC3)s1
11 | 15 nM | 105% | 57% | 1320 nM | – | CC1(C)Cc2c(sc(NC(=O)C3(CO)CC3)c2C(N)=O)C(C)(C)O1
12 | 2 nM | 96% | 83% | 123 nM | – | Cc1cn[nH]c1C(=O)Nc1sc2c(c1C(N)=O)CC(C)(C)OC2(C)C
13 | 326 nM | 71% | 18% | > 10000 nM | 84 L/h/kg | NC(=O)c1c(NC(=O)c2ccccc2Cl)sc2c1CCCC2
14 | 147 nM | – | – | – | – | CC1(C)Cc2c(sc(NC(=O)c3ccccc3NS(C)(=O)=O)c2C(N)=O)C(C)(C)O1
15 | 467 nM | – | – | – | – | CC1(C)Cc2c(sc(NC(=O)c3nnc[nH]3)c2C(N)=O)C(C)(C)O1
